Source: PubChem BioAssay (The Scripps Research Institute Molecular Screening Center)
This is a sample that favours compounds with a hit; in the whole collection about 2.3% have one here.
MsrA inhibitor: inhibits bovine methionine sulfoxide reductase A; purified bovine MsrA, absorbance read-out; inhibition, % at 15.5 µM; hit rate 0.75% among 360,000; AID 651718
MsrA act: activators of bovine methionine sulfoxide reductase A. purified bovine MsrA, absorbance read-out. activation, % at 10.6 µM. hit rate 0.3% among 360,000; in the data active means activation above about 7.5%
MC4R antag cAMP: antagonists of human melanocortin 4 receptor (MC4R); inhibition, % at 6.5 µM; P32245; MC4R-expressing cells, MTII-stimulated cAMP, LANCE TR-FRET; hit rate 0.48% among 360,000;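 active means inhibition above its plate's cutoff, the mean of tested wells on that plate plus 3 SD, cut at about 29% in these data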
Target sequence (P32245 whole entry, looked up): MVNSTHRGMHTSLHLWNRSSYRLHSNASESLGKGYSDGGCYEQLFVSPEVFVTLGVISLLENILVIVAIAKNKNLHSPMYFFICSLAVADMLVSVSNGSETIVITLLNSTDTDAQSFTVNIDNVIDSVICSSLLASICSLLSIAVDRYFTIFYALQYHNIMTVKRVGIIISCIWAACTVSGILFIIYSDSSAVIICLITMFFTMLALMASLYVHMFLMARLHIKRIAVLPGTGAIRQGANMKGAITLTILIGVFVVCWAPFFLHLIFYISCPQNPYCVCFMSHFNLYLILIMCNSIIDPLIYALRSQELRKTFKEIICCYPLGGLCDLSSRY
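system = U2OS cells with stable human MC4R expression | also added = Melanotan II challenge after compound preincubation | dosing = one concentration, 6.5 µM nominal | incubation = compound 30 min, challenge 1 h, detection 1 h | measured by = TR-FRET with Eu-cAMP and labeled anti-cAMP, 671 nm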
MC4R barr agon: human MC4R agonism via beta-arrestin. activation, % at 8.9 µM. AID 540308. P32245. hit rate 0.98% among 360,000. U2OS MC4R beta-arrestin complementation, luminescence; percent of melanotan II response, DMSO zero;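 active means activation above a per-plate cutoff, the mean activation of sample wells on that plate plus 3 SD, cut at about 8% in these data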
MsrA conf: confirmation of bovine MsrA inhibitors. purified bovine MsrA, absorbance read-out. shares compounds with MsrA inhibitor. hit rate 41% among 2,300. inhibition, % at 15.5 µM;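 further: coupled to thioredoxin reductase with NADPH and selenocystamine and DMSO as substrate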
Each line names hits and unclear results; the compound was inactive in the other large screens (follow-up assays come after a bar, where shown). Unless noted, no stated cut-off is given here; in the data, active means inhibition above about 4.5%; inactive means the rest.

CCCCc1cc(=O)oc2cc(C)cc(OC(C)C(=O)NCc3ccccn3)c12 (stereo unspecified)	MsrA inhibitor 6.4 | MsrA conf inactive
Cc1c(NC(=O)c2cc(-c3ccccc3)nc3ccccc23)c(=O)n(-c2ccccc2)n1C	none
CCCc1c(C(=O)N/N=C/c2ccc(C)o2)nnn1-c1nonc1N	MsrA inhibitor 5.0 | MsrA conf 4.6
CCCc1nc(SCc2ccccc2Cl)n[nH]1	none
NC(=O)c1ccsc1NC(=O)c1coc2ccccc2c1=O	MsrA inhibitor 4.7 | MsrA conf inactive
O=C(CCCN1C(=O)c2cccc3cccc(c23)C1=O)N1CCN(c2ccccc2O)CC1	MsrA inhibitor 5.1 | MsrA conf inactive
C(=N\Nc1ccccn1)/c1cccnc1	MsrA inhibitor 5.6 | MsrA conf inactive
COc1ccc(NC(=O)c2cc(C3CCCCN3C(=O)C3CC3)on2)c(C)c1 (stereo unspecified)	none
CN(C)c1ccc(/C=N/NC(=O)CCCO)cc1	MsrA inhibitor 5.9 | MsrA conf inactive
CC1(C)CC(N2CCN(CCO)CC2)=CC(=S)N1	MsrA inhibitor 5.8 | MsrA conf 6.1
CN1/C(=C\C(=O)COC(=O)c2ccc(O)c(O)c2)C(C)(C)c2ccccc21	MsrA inhibitor 4.8 (no result: MsrA act, MC4R antag cAMP, MC4R barr agon) | MsrA conf inactive
O=C(O)c1cc(-c2ccccc2)nc2nc(N3CCCCC3)sc12	MsrA inhibitor 5.8 (no result: MsrA act, MC4R antag cAMP, MC4R barr agon) | MsrA conf inactive
O=C(NC(=S)Nc1ccccc1Cl)C1CC1	MsrA inhibitor 7.0 | MsrA conf inactive
CCOC(=O)c1sc(N)c(C(N)=O)c1C	MsrA inhibitor 4.9 | MsrA conf inactive
O=C1C(C=NCCCN2CCCC2=O)=C(O)c2ccccc21	MsrA inhibitor 5.2 | MsrA conf inactive
Nc1ncc([N+](=O)[O-])cc1Br	MsrA inhibitor 5.4 | MsrA conf inactive
CN(C)c1ccc(/C=N/NC(=O)CNC(=O)c2ccc3c(c2)OCCO3)cc1	MsrA inhibitor 5.1 | MsrA conf 5.1
[O-][N+]1=c2ccc(Nc3ccccc3)cc2=NC12CCCCC2	MsrA inhibitor 10.8 | MsrA conf 8.6
CNC(=S)N/N=C/c1ccc(-c2cccc(C(=O)O)c2)o1	MsrA inhibitor 4.9 | MsrA conf 6.2
CN(C)/C=C/c1oc2ccc(O)cc2c1[N+](=O)[O-]	MsrA inhibitor 5.5 | MsrA conf inactive
O=C(O)CCCNC(=O)CC1S/C(=N/N=C/c2ccccc2O)NC1=O (stereo unspecified)	MsrA inhibitor 4.8 | MsrA conf inactive
CN(C)C=NC(=O)/C(C#N)=C1\CCc2ccccc2N1	MsrA inhibitor 6.3 | MsrA conf inactive
COc1ccc(S(=O)(=O)Nc2cccc3ccc(O)cc23)cc1	none
Cn1cc(C(=O)NCCN2CCN(c3cccc(Cl)c3)CC2)c2c3ccccc3n(C)c2c1=O	none
CCOC(=O)Cc1csc(NC(=O)CSc2nnc(-c3ccncc3)o2)n1	none
Cc1ccc(C(c2nnnn2C2CCCC2)N2CCN(c3nc4ccccc4s3)CC2)cc1 (stereo unspecified)	none
Cc1ccc(/C=C/C(=O)Nc2nnc(C)s2)o1	MsrA inhibitor 7.6 | MsrA conf 5.3
Nc1c(C=C2C=CC(=O)C=C2)c(=O)nc2sc(CC(=O)N3CCCC3)nn12	MsrA inhibitor 4.7 | MsrA conf inactive
CSc1ccc(/C=C(/NC(=O)c2ccco2)C(=O)N2CCOCC2)cc1	MsrA inhibitor 5.0 | MsrA conf inactive
O=C1C(=Cc2ccccc2Cl)CCc2ccccc21	none (no result: MC4R antag cAMP, MC4R barr agon)
CN(C)c1ccc(/C=N/NC(=O)c2ccc(Cl)cc2)cc1	none
COc1ccc(/C=N/N=C2/NC(=O)C(CC(=O)O)S2)cc1OCc1ccccc1Cl (stereo unspecified)	MsrA inhibitor 6.5 | MsrA conf 6.4
CC(=O)c1ccc(N2CCN(C(=O)C3CCCN(S(=O)(=O)c4c(C)[nH]c(=O)[nH]c4=O)C3)CC2)cc1 (stereo unspecified)	MsrA inhibitor 4.7 | MsrA conf inactive
O=C(O)c1ccc(N/N=C2/CCCc3ccccc32)cc1	MsrA inhibitor 5.8 | MsrA conf 7.0
Oc1ccc(/C=N/N=C/c2ccc(O)c(O)c2)cc1O	MsrA inhibitor 4.7 | MsrA conf 6.4
COCCn1c(Sc2ccccc2)nc2c1c(=O)[nH]c(=O)n2C	none
O=C(O)CSc1nc2sc3c(c2c(=O)n1-c1ccccc1)CCC3	MsrA inhibitor 5.0 | MsrA conf inactive
COc1cc(OC)c(OC)cc1/C=N/NC(=O)c1ccc(=O)n(C)c1	MsrA inhibitor 10.0 | MsrA conf 9.2
C=CC[C@@H](CC(=O)N[C@H](CO)Cc1ccccc1)C(=O)N[C@H](COC(=O)[C@@H](CC=C)Cc1ccc(F)cc1)C(C)(C)C	none
Cc1cc(C(=O)O)ccc1-n1c(C)cc(/C=C2\SC(=O)NC2=O)c1C	MsrA inhibitor 5.7 | MsrA conf inactive
CC[C@@H](C)[C@H](NC(=O)OC(C)(C)C)c1nnc(S(=O)(=O)Cc2cc(C)ccc2C)o1	none
COc1ccc(CC(=O)N2CCN(c3ccc(C4=NNC(=O)CC4C)cc3)CC2)cc1 (stereo unspecified)	MsrA inhibitor 4.8 | MsrA conf inactive
Cc1cccc(OCC(=O)N/N=C/c2cn[nH]c2-c2ccc(Cl)c(Cl)c2)c1	none
Cc1nc2ccccn2c1C(=O)N/N=C/c1ccc([N+](=O)[O-])o1	MsrA inhibitor 5.2 | MsrA conf inactive
Nc1ccccc1C(=O)N=Nc1[nH]c(N)c2ccccc12	MsrA inhibitor 5.4 | MsrA conf inactive
O=C(NCCCN1CCCC1=O)Nc1cc(Cl)ccc1Cl	none
O=C(O)Cc1nc(-c2cccnc2)sc1-c1ccc(Br)cc1	none
CCOc1ccc2ncc(S(=O)(=O)c3ccccc3)c(N3CCN(c4ccc(OC)cc4)CC3)c2c1	none
COc1ccc(/C=C/c2cc(-c3ccc(C)cc3)o[n+]2C)cc1	MsrA inhibitor 5.0 | MsrA conf inactive
CC(C)N1CCN(Cc2cccc3nonc23)CC1CCO (stereo unspecified)	none
CCc1nc2ccccc2n1CC(O)COc1ccc(NC(C)=O)cc1 (stereo unspecified)	none
CN(C)c1ccc(/C=N/NC(=O)c2ccccc2)cc1	MsrA inhibitor 4.7 | MsrA conf inactive
N#C/C(=C\c1ccco1)C(=O)Nn1cnnc1	MsrA inhibitor 7.5 | MsrA conf 5.7
CCc1cccc(C)c1Nc1nc2ccccc2n2cnnc12	MsrA inhibitor 5.4 | MsrA conf inactive
CC(C)(C)N1C(=O)c2ccccc2NC(=O)C1C(=O)Nc1ccc(N2CCOCC2)cc1 (stereo unspecified)	none (no result: MsrA act, MC4R antag cAMP, MC4R barr agon)
COc1ccc(CCNC(=O)C2(c3ccccc3)CC2)cc1	none
Cc1ccc(/C=N/NC(=O)c2nnn(-c3nonc3N)c2C(C)C)o1	MsrA inhibitor 4.8 | MsrA conf 4.8
Cc1nc2ccccc2c(=O)n1/N=C/c1cn(-c2ccccc2)nc1-c1cccs1	MsrA inhibitor 14.0 | MsrA conf 4.9
CCOC(=O)c1ccc2c(c1)n(CCCS(=O)(=O)[O-])c(/C=C/c1ccc(Cl)cc1)[n+]2CC	MsrA inhibitor 5.6 | MsrA conf 5.4
Fc1ccccc1Cc1noc(CN2CCCC(CN3CCOCC3)C2)n1 (stereo unspecified)	none
O=C(CCC(=O)Nc1cccc(Cl)c1)N/N=C/c1cc([N+](=O)[O-])ccc1O	none
O=C(NCCc1c[nH]c2ccccc12)OCCSS(=O)(=O)O	MsrA inhibitor 11.6 | MsrA conf inactive
O=C(NNC(=O)c1cc2ccccc2o1)c1ccc(F)cc1	none
COc1cc(C)ccc1Oc1ncnc(N)c1[N+](=O)[O-]	none
O=C(COC(=O)c1cc(Br)ccc1O)Nc1ccc2c(c1)OCCO2	none
